Measurements published in ChEMBL document CHEMBL4011662 (J Med Chem, 2017).

Experiments:
Type in all cases: cell-based
[1] = target: Probable G-protein coupled receptor 34 (Mus musculus, UniProt Q9R1K6); experiment: Agonist activity at mouse GPR34 expressed in HEK293 cells co-transfected with AP-TGFalpha/chimeric Galphaq/i1 assessed as induction of ectodomain shedding of membrane bound AP-TGFalpha after 1 hr
Procedure, shortened: (§1)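 HEK293A cells transiently co-transfected with AP-TGFα, chimeric Gαq/i1 and GPR34 (human for line 1, mouse for line 3) or empty vector (mock). After 24 h, cells were suspended in HBSS with 5 mM HEPES pH 7.4 and preincubated 30 min with 10 μM (final) Ki16425. Compounds in HBSS with 0.01% fatty acid-free BSA were added for 1 h at 37 °C. AP activity in medium and on cells was read as OD405 with p-NPP after 1 h at room temperature.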

[2] = target: Probable G-protein coupled receptor 34 (Mus musculus) (UniProt Q9R1K6); experiment: Intrinsic activity at mouse GPR34 expressed in HEK293 cells co-transfected with AP-TGFalpha/chimeric […] assessed as induction of ectodomain shedding of membrane bound AP-TGFalpha after 1 hr relative to O-(Hydroxy(((2R,3R)-2-(((3-(2-((3-phenoxybenzyl)oxy)phenyl)- propanoyl)oxy)methyl)tetrahydro-2H-pyran-3-yl)oxy)phosphoryl)- L-serine
Procedure, shortened: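 Relative intrinsic activity (RIA) was Emax/EC50 relative to that of a positive control agonist, whose RIA is defined as 1. Emax and EC50 came from sigmoid fits of receptor-specific AP-TGFα release in the HEK293A shedding assay, with human GPR34 for line 5 and mouse GPR34 for line 6, after 1 h at 37 °C.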

[3] = target: Probable G-protein coupled receptor 34 (Mus musculus) (UniProt Q9R1K6); experiment: Agonist activity at mouse GPR34 expressed in HEK293 cells co-transfected with AP-TGFalpha/chimeric Galphaq/i1 assessed as induction of ectodomain shedding of membrane bound AP-TGFalpha after 1 hr relative to control
Procedure, shortened: (§2)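 Same AP-TGFα shedding set-up in HEK293A (human GPR34 for line 2, mouse for line 4). Release was the %AP-TGFα in medium minus vehicle, then minus the mock-transfected response. Emax (% AP-TGFα release) and LogEC50 came from four-parameter sigmoid fits of plateau or semiplateau curves, as mean ± SEM of n independent experiments.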

[4] = target: T1, Probable G-protein coupled receptor 34 (Homo sapiens, UniProt Q9UPC5); experiment: Agonist activity at human GPR34 expressed in HEK293 cells co-transfected with AP-TGFalpha/chimeric Galphaq/i1 assessed as induction of AP-TGFalpha release after 1 hr; procedure, shortened: as §1
[5] = target: T1, Probable G-protein coupled receptor 34; experiment: Intrinsic activity at human GPR34 expressed in HEK293 cells co-transfected with AP-TGFalpha/chimeric Galphaq/i1 assessed as induction of AP-TGFalpha release after 1 hr relative to O-(Hydroxy(((2R,3R)-2-(((3-(2-((3-phenoxybenzyl)oxy)phenyl)- propanoyl)oxy)methyl)tetrahydro-2H-pyran-3-yl)oxy)phosphoryl)- L-serine
[6] = target: T1, Probable G-protein coupled receptor 34; experiment: Agonist activity at human GPR34 expressed in HEK293 cells co-transfected with AP-TGFalpha/chimeric Galphaq/i1 assessed as induction of AP-TGFalpha release after 1 hr relative to control; procedure, shortened: as §2

T1 sequence (Q9UPC5 whole entry): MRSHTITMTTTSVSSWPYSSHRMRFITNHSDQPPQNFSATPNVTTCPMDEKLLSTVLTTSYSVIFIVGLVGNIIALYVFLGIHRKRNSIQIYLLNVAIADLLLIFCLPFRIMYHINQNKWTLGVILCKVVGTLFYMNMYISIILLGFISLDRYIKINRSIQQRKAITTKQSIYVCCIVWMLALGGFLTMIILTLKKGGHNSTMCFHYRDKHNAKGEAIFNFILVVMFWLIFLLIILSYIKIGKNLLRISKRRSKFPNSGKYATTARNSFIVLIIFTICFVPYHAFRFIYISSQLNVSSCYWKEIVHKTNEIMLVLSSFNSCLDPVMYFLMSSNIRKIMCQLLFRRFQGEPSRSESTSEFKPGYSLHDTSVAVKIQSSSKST
Probable G-protein coupled receptor 34 (Mus musculus), sequence (Q9R1K6 whole entry, the tested form may be a part): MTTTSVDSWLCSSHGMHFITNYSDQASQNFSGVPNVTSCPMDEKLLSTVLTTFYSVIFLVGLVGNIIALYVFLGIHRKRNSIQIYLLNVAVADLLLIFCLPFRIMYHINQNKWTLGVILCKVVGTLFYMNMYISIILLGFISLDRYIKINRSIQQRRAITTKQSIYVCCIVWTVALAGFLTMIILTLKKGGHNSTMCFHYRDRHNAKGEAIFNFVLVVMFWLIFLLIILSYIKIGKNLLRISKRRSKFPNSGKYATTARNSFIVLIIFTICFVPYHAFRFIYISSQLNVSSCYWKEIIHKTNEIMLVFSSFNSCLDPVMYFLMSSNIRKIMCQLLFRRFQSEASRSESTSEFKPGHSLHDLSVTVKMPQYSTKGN
Probable G-protein coupled receptor 34 (Mus musculus, UniProt Q9R1K6), sequence (Q9R1K6 whole entry, the tested form may be a part): as above

| SMILES | EC50 [1] | Intrinsic activity [2] | Emax [3] | EC50 ([4]; read-out: EC50) | Intrinsic activity [5] | Emax [6] | EC50 ([4]; read-out: pEC50 (converted)) |
| --- | --- | --- | --- | --- | --- | --- | --- |
| CCCCCCOc1cccc(COc2ccccc2CCC(=O)OCCCOP(=O)(O)OC[C@H](N)C(=O)O)c1 | > 3000 nM | – | – | – | – | – | – |
| N[C@@H](COP(=O)(O)OCCCOC(=O)CCc1ccccc1OCc1cccc(Oc2cccc(Cl)c2)c1)C(=O)O | 170 nM | 0.53 | 17.1% | – | – | – | – |
| CCCCCCOCC#CCOc1ccccc1CCC(=O)OCCCOP(=O)(O)OC[C@H](N)C(=O)O | > 3000 nM | – | – | – | – | – | – |
| CCCCCCCC/C=C\CCCCCCCC(=O)OC[C@@H](O)COP(=O)(O)OC[C@H](N)C(=O)O | – | 0.26 | 14% | – | – | – | – |
| N[C@@H](COP(=O)(O)OCCCOC(=O)CCc1ccccc1OCc1cccc(Oc2ccc(F)cc2)c1)C(=O)O | 120 nM | 0.66 | 18.7% | – | – | – | – |
| N[C@@H](COP(=O)(O)OCCCOC(=O)CCc1ccccc1OCCCCOc1ccccc1)C(=O)O | 1700 nM | 0.033 | 6.1% | – | – | – | – |
| N[C@@H](COP(=O)(O)OCCCOC(=O)CCc1ccccc1OCCCCCCOc1ccccc1)C(=O)O | 1200 nM | 0.071 | 20.7% | – | – | – | – |
| N[C@@H](COP(=O)(O)OCCCOC(=O)CCc1ccccc1OCc1cccc(Oc2ccccc2)c1)C(=O)O | 220 nM | 0.48 | 19.4% | 90 nM | 1.7 | 21.7% | 95.5 nM |
| N[C@@H](COP(=O)(O)OCCCOC(=O)CCc1ccccc1OCc1cccc(OCc2ccccc2)c1)C(=O)O | > 3000 nM | – | – | – | – | – | – |
| CCc1ccc(Oc2cccc(COc3ccccc3CCC(=O)OCCCOP(=O)(O)OC[C@H](N)C(=O)O)c2)cc1 | 180 nM | 0.42 | 19.3% | – | – | – | – |
| COc1ccc(Oc2cccc(COc3ccccc3CCC(=O)OCCCOP(=O)(O)OC[C@H](N)C(=O)O)c2)cc1 | 260 nM | 0.28 | 16.6% | – | – | – | – |
| N[C@@H](COP(=O)(O)OCCCOC(=O)CCc1ccccc1OCc1cccc(Oc2ccccc2Cl)c1)C(=O)O | 1200 nM | 0.069 | 19.8% | – | – | – | – |
| CCCCCCCC/C=C\CCCCCCCC(=O)OCCCOP(=O)(O)OC[C@H](N)C(=O)O | > 3000 nM | – | – | – | – | – | – |
| CC(C)(C)c1ccccc1Oc1cccc(COc2ccccc2CCC(=O)OCCCOP(=O)(O)OC[C@H](N)C(=O)O)c1 | > 3000 nM | – | – | – | – | – | – |
| N[C@@H](COP(=O)(O)OCCCOC(=O)CCc1ccccc1OCc1cccc(-c2ccccc2)c1)C(=O)O | > 3000 nM | – | – | – | – | – | – |
| CCCCCCCCCCCOc1ccccc1CCC(=O)OCCCOP(=O)(O)OC[C@H](N)C(=O)O | 1600 nM | 0.04 | 14.6% | – | – | – | – |
| N[C@@H](COP(=O)(O)OCCCOC(=O)CCc1ccccc1OCc1cccc(Oc2ccc(I)cc2)c1)C(=O)O | 100 nM | 0.82 | 19.1% | – | – | – | – |
| N[C@@H](COP(=O)(O)O[C@@H]1CCCO[C@@H]1COC(=O)CCc1ccccc1OCc1cccc(Oc2ccccc2)c1)C(=O)O | 180 nM | 1 | 21.3% | 150 nM | 1 | 25.6% | – |
| Cc1ccccc1Oc1cccc(COc2ccccc2CCC(=O)OCCCOP(=O)(O)OC[C@H](N)C(=O)O)c1 | 650 nM | 0.28 | 20.3% | 180 nM | 1.2 | 22% | – |
| N[C@@H](COP(=O)(O)OCCCOC(=O)CCc1ccccc1OCc1cccc(Oc2ccc(Cl)c(Cl)c2)c1)C(=O)O | 110 nM | 0.71 | 18% | – | – | – | – |
| Cc1cccc(Oc2cccc(COc3ccccc3CCC(=O)OCCCOP(=O)(O)OC[C@H](N)C(=O)O)c2)c1 | 550 nM | 0.29 | 21.3% | 230 nM | 1.2 | 24.2% | – |
| N[C@@H](COP(=O)(O)OCCCOC(=O)CCc1ccccc1OCc1cccc(Cc2ccccc2)c1)C(=O)O | 1300 nM | 0.077 | 14.5% | – | – | – | – |
| N#Cc1ccc(Oc2cccc(COc3ccccc3CCC(=O)OCCCOP(=O)(O)OC[C@H](N)C(=O)O)c2)cc1 | 2000 nM | 0.041 | 18.3% | – | – | – | – |
| N[C@@H](COP(=O)(O)OCCCOC(=O)CCc1ccccc1OCc1cccc(OC2CCCCC2)c1)C(=O)O | 800 nM | 0.11 | 18.8% | – | – | – | – |

Continued, values first:

| EC50 [1] | Intrinsic activity [2] | Emax [3] | EC50 ([4]; read-out: EC50) | Intrinsic activity [5] | Emax [6] | EC50 ([4]; read-out: pEC50 (converted)) | SMILES |
| --- | --- | --- | --- | --- | --- | --- | --- |
| 45 nM | 2.2 | 17.8% | 78 nM | 2.1 | 23% | – | N[C@@H](COP(=O)(O)OCCCOC(=O)CCc1ccccc1OCc1cccc(Oc2ccc(-c3ccccc3)cc2)c1)C(=O)O |
| 210 nM | 0.39 | 19.9% | – | – | – | – | CC(C)(C)c1cccc(Oc2cccc(COc3ccccc3CCC(=O)OCCCOP(=O)(O)OC[C@H](N)C(=O)O)c2)c1 |
| 900 nM | 0.079 | 16.9% | 300 nM | 0.7 | 28.2% | – | CC(C)(C)c1ccc(Oc2cccc(COc3ccccc3CCC(=O)OCCCOP(=O)(O)OC[C@H](N)C(=O)O)c2)cc1 |
| 14 nM | 7.7 | 15.9% | 15 nM | 8.6 | 18.8% | – | CC(C)(C)c1cccc(-c2ccc(Oc3cccc(COc4ccccc4CCC(=O)OCCCOP(=O)(O)OC[C@H](N)C(=O)O)c3)cc2)c1 |
| 78 nM | 0.94 | 13.4% | – | – | – | – | Cc1ccccc1-c1ccc(Oc2cccc(COc3ccccc3CCC(=O)OCCCOP(=O)(O)OC[C@H](N)C(=O)O)c2)cc1 |
| 39 nM | 3.7 | 18.2% | 27 nM | 9.8 | 22.1% | – | Cc1ccc(Oc2cccc(COc3ccccc3CCC(=O)OCCCOP(=O)(O)OC[C@H](N)C(=O)O)c2)cc1 |
| 2700 nM | 0.089 | 21.3% | – | – | – | – | Nc1ccc(Oc2cccc(COc3ccccc3CCC(=O)OCCCOP(=O)(O)OC[C@H](N)C(=O)O)c2)cc1 |
| 7.9 nM | 21 | 16.5% | – | – | – | – | CC(C)(C)c1ccc(-c2ccc(Oc3cccc(COc4ccccc4CCC(=O)OCCCOP(=O)(O)OC[C@H](N)C(=O)O)c3)cc2)cc1 |
| 82 nM | 0.97 | 17.7% | – | – | – | – | N[C@@H](COP(=O)(O)OCCCOC(=O)CCc1ccccc1OCc1cccc(Oc2ccc(Br)cc2)c1)C(=O)O |
| 49 nM | 3.4 | 17.4% | – | – | – | – | CCCCCCOc1ccc(-c2ccc(Oc3cccc(COc4ccccc4CCC(=O)OCCCOP(=O)(O)OC[C@H](N)C(=O)O)c3)cc2)cc1 |
| 120 nM | 0.76 | 17.8% | – | – | – | – | N[C@@H](COP(=O)(O)OCCCOC(=O)CCc1ccccc1OCc1cccc(Oc2ccc(Cl)cc2)c1)C(=O)O |
| 18 nM | 4.3 | 11.6% | 41 nM | 3.2 | 17% | – | N[C@@H](COP(=O)(O)OCCCOC(=O)CCc1ccccc1OCc1cccc(Oc2ccc(-c3ccc(-c4ccccc4)cc3)cc2)c1)C(=O)O |
